# Bioassay records as filed in PubChem BioAssay.
# HSF1 inh: HSF1 inhibition; NIH3T3-HGL HSE-luciferase, MG132-induced, luminescence 8 h; active compounds read low; 0.77% of 300,000 active; activity change, negative = inhibition, % at 7.5 µM (by protocol);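 active = more than half of replicate wells show activity change below -50%, luminescence cut by over half; inconclusive = some wells, but at most half, below -50%; inactive = no replicate well below -50%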;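 note: luciferase reports HSF-1 transcriptional activity via heat shock element; 0% = median of DMSO wells and -100% = zero luminescence signal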
# 697 NFkB inh: lowers PMA/ionomycin-induced NF-kB signal in 697 B cells | AID 435022 | 697 B-cell NF-kB luciferase reporter, 16 h | 0.33% of 330,000 active | inhibition, % at 4 µM; in the data active = inhibition above about 35%
# GPR7 antagonist: antagonists of human GPR7 (neuropeptides B/W receptor 1); inhibition, % at 4.4 µM; GPR7-expressing cells, fluorescence antagonist assay; P48145; 1.1% of 290,000 active; in the data active = inhibition above about 16%, passing the limit was not always enough;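 note: cells stimulated with the agonist NPW; 0% = agonist with vehicle and 100% = vehicle without agonist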
# Target sequence (P48145 whole entry, looked up): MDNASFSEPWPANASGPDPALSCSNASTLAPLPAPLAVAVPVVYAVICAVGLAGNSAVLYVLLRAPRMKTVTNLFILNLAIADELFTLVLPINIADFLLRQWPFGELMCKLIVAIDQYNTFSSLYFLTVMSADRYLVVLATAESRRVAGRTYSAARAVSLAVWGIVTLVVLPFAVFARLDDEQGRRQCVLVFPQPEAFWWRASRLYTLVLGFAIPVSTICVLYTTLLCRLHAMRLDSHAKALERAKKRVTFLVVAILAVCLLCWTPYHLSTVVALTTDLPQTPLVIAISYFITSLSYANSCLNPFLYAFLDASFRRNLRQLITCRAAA
# Jurkat NFkB inh: inhibitors of the PMA/ionomycin-induced NF-kB reporter in Jurkat cells | PMA/ionomycin-induced NF-kB luciferase reporter, luminescence | inhibition, % at 4 µM | 0.53% of 330,000 active; in the data active = inhibition above about 50%
# T cruzi repl: blocks replication of Trypanosoma cruzi. 1.4% of 300,000 active. inhibition, % (test concentration not listed). T. cruzi beta-gal in NIH3T3, luminescence, 90 h;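 active = mean inhibition across valid replicates above about 55%, limit read from the data; inconclusive = mean below that limit but half or more replicates reach it; inactive = mean below it, under half of replicates reach it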;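 note: signal also drops with host cell toxicity which is not excluded here; 0% = plate median of DMSO wells and 100% = zero luminescence signal; higher percent means less beta-gal luminescence so fewer parasites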
#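 Test system: β-gal T. cruzi (Tulahuen C4) inside NIH/3T3 cells / Quantity: 5,000 cells/well / Measured by: luminescence from GalScreen with 0.05% NP40, read after 60 min / Medium: DMEM plus 2% FBS / Measure: parasite load inhibition, % / Reagent: Tulahuen C4 trypomastigotes, 5000/well / Schedule: co-culture of at least 90 h after 3 h attachment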
# HSF-1 act: increases HSF-1 driven luciferase reporter signal; NIH3T3-HGL HSF-1 luciferase reporter, MG132, 8 h; 100% = twice DMSO control signal; 1.7% of 300,000 active; AID 504408; activation, % at 9 µM;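 active = mean replicate activation of at least 50% with a set share of replicates each reaching 50%; inconclusive = only one of those two conditions met; inactive = mean below 50% and too few replicates reaching it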;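 note: 0% = median of the neutral control wells and 100% = twice that signal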
# Jurkat NFkB conf: lowers PMA/ionomycin-induced NF-kB signal in Jurkat cells; AID 435020; Jurkat NF-kB luciferase, 16 h; 27% of 2,700 active; shares compounds with Jurkat NFkB inh; inhibition, % at 4 µM;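 active = inhibition reaching about 45% at 4 µM in either replicate, limit read from the data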;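 note: plate controls were PMA/ionomycin stimulated DMSO wells for no effect and unstimulated DMSO wells for full effect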
# * = called active by the depositor; ? = inconclusive; nt = no result shown. Sampled rows, rich in hits. Any-hit rate of the full collection: about 4.8%.
SMILES,HSF1 inh,697 NFkB inh,GPR7 antagonist,Jurkat NFkB inh,T cruzi repl,HSF-1 act,Jurkat NFkB conf
COc1cc(/C=C2/SC(=S)N(Cc3ccccc3)C2=O)ccc1OCC(=O)O,14,8,-2,8,-2,15,nt
O=C(c1ccc(=O)[nH]c1)N(Cc1ccco1)C1(C(=O)NC2CCCC2)CCCCC1,14,-15,-1,-4,0,9,nt
COc1cc2c(c(OC)c1OC)-c1ccc(OC)c(=O)cc1[C@@H](N(C)CC#CCO)CC2,-21,-244,14,63*,22,-28,62*
Cc1ccccc1C[n+]1cccc2ccccc21,-2,-22,nt,13,-16,-7,nt
CCOC(=O)c1c(C)[nH]c(C(=O)OCC(=O)c2ccccc2)c1C,-1,-220,nt,-193,-5,-24,-151
CC1(C)CC(NC(=O)c2ccc(Cl)c(S(=O)(=O)N(Cc3ccccc3)c3ccccc3)c2)CC(C)(C)N1,-2,4,nt,71*,39,1,6
Cc1cc(C)nc(SCC(=O)N/N=C\C(Br)=C\c2ccccc2)n1,27,-10,7,1,-55,?,nt
O=C(c1cccc(N2CCCC2=O)c1)N1CCN(c2cccc(Cl)c2)CC1,1,-65,5,53*,-1,12,20
O=C(CCc1nnc2ccc(NCc3ccc(F)cc3)nn12)NC1CCCC1,5,-6,4,0,9,2,nt
Cc1ccc(C(=O)c2cc([N+](=O)[O-])ccc2N2CCOCC2)c(C)c1,-27,22,-1,55*,29,-40,50*
CC(=O)c1ccc(Nc2cc(C)nc3c(C)cccc23)cc1,6,-100,9,56*,-1,-5,27
C=C(C)COc1ccc(-c2n[nH]c(C)c2-c2ccc(Br)cc2)c(O)c1,1,-19,-1,50*,28,-7,26
O=C(O)c1ccc2c3n(nc2c1)-c1ccc(Cl)cc1CO3,36,-22,-3,59*,-1,16,10
CCOCCCNC(=O)CCCn1nc(C)n2c(cc3sccc32)c1=O,1,20,-7,14,4,-9,nt
Cc1ccc(C(=O)c2cc([N+](=O)[O-])ccc2N2CCCCC2)cc1C,-6,-34,9,63*,6,-12,42
N=c1c(C(=O)NCc2ccc(F)cc2)cc2c(=O)n3ccccc3nc2n1Cc1ccco1,1,-26,-2,59*,-6,14,26
CCC(=O)N1CCc2cc(S(=O)(=O)CCC(=O)Nc3ccc(OC)c(OC)c3)ccc21,1,8,-14,3,2,0,nt
COc1ccc2sc3ccccc3c(=O)c2c1,14,-46,1,-54,-1,22,nt
O=C(Nc1nc2ccccc2s1)NC1CCCCC1,-2,-133,-10,-179,27,23,-112
CCn1c(C)nc2cc(C(=O)NNC(=O)c3ccc(C)cc3)ccc21,nt,-58,nt,-69,nt,nt,nt
COC(=O)CSc1nsc(SCC(=O)OC)n1,0,-46,-16,62*,-17,-8,10
CCCCC(CC)C(=O)NCc1ccc(F)cc1 (stereo not given),-9,-29,-2,-25,14,1,nt
O=C(NCc1ccco1)C1CC(c2cc(C(F)(F)F)cc(C(F)(F)F)c2)=NO1 (stereo not given),-10,-28,nt,62*,1,-25,20
Cc1cc(C)n(CCCNC(=O)c2ccc(C)o2)n1,nt,-11,nt,-9,nt,nt,nt
CC(C)(C)NC(=O)NC(=O)COc1ccc(Br)cc1Br,46,-201,-8,-210,19,74*,-101
SMILES,HSF1 inh,697 NFkB inh,GPR7 antagonist,Jurkat NFkB inh,T cruzi repl,HSF-1 act,Jurkat NFkB conf
CCn1cc(CN2CCC(n3nccc3NC(=O)c3ccccc3OC)CC2)cn1,-7,-2,-4,10,33,-6,nt
Cc1cccc(-n2ncc3c(NC4CCCCC4)ncnc32)c1,-13,-235,-6,-156,31,-7,-148
COc1ccc(C2=Nn3c([n+](C)c4ccccc43)SC2)cc1,-3,25,-6,54*,70*,26,63*
Cc1ccc(NC(=O)CN(C)C(=O)COC(=O)CNS(=O)(=O)c2ccc(F)c(F)c2F)cc1,3,-34,nt,9,0,-9,nt
CCCCCN1C=CC(=C2C(=O)c3ccccc3C2=O)C=C1,-81*,-18,-11,60*,16,-85,40
Cc1nc(/N=C\c2ccc(N(C)C)cc2)sc1C,1,7,nt,-3,-18,-10,nt
O=C(CSS(=O)(=O)O)N1CCN(C(=O)c2ccoc2)CC1,-3,-4,-3,2,0,-10,nt
O=[N+]([O-])c1ccc(CN2CCN(c3ccc([N+](=O)[O-])cc3)CC2)cc1,-5,-15,36,60*,21,12,21
CC(=O)c1ccccc1NC(=O)COC(=O)/C(=C/c1ccccc1)n1nnnc1C,14,-35,8,1,-10,20,nt
O=C(c1ccc2c(c1)OCCO2)N1CCN(c2ccc([N+](=O)[O-])cc2)CC1,0,7,-7,56*,-1,0,-12
COc1ccccc1-n1ccnc1SCC(=O)NCC1CCCO1 (stereo not given),-2,11,-13,-4,-18,-6,nt
Cc1noc(C)c1COc1cccc(C(=O)OCC(=O)N2CC(=O)Nc3ccccc32)c1,-11,6,11,58*,15,5,48
CCC(CC)NC(=O)c1cccc(Oc2ccccc2)c1,1,-13,-4,1,7,-3,nt
COC(=O)c1cccc(NC(=O)Nc2ccccc2OC)c1,9,-8,6,-21,-1,41,nt
O=C(O)c1cc(Cl)c(Cl)cc1C(=O)N(Cc1ccccc1)Cc1ccccc1,-5,7,3,0,-10,-15,nt
CCOC(=O)c1[nH]c(C)c(C(=O)Nc2cc(OC)ccc2OC)c1C,-14,7,-3,70*,-19,-8,46
Cc1ccc(S(=O)(=O)N(CCC#N)C2CCCCC2)c2nsnc12,12,16,-2,5,-8,40,nt
c1ccc(C[C@H]2CN=C(Nc3ccccc3)N2CCCC2CCCCC2)cc1,nt,10,nt,15,nt,nt,nt
CCOC(=O)c1c(C)[nH]c(N=Nc2cccc(OC)c2)c1C,8,-174,-24,-209,0,?,-39
CCCc1cc(C(=O)Nc2ccc(C(=O)c3ccc(C)cc3)cc2)n(C)n1,3,-2,-3,18,-5,-14,nt
CNS(=O)(=O)c1ccc(NC(=O)c2ccccn2)cc1,10,-98,-6,-69,-6,28,nt
